Data on 13 compounds can be found in ChEMBL document CHEMBL3259672, “Design, synthesis, and biological evaluation of O-2-modified indenoisoquinolines as dual topoisomerase I-tyrosyl-DNA phosphodiesterase I inhibitors” (J Med Chem, 2014).

Calls of active or inactive are those of the source. The calls are words filed in the database; no cut-off is given here.

Assay [1] concerns the target T1, DNA topoisomerase 1 (Homo sapiens) (UniProt P11387).
T1 sequence (whole entry): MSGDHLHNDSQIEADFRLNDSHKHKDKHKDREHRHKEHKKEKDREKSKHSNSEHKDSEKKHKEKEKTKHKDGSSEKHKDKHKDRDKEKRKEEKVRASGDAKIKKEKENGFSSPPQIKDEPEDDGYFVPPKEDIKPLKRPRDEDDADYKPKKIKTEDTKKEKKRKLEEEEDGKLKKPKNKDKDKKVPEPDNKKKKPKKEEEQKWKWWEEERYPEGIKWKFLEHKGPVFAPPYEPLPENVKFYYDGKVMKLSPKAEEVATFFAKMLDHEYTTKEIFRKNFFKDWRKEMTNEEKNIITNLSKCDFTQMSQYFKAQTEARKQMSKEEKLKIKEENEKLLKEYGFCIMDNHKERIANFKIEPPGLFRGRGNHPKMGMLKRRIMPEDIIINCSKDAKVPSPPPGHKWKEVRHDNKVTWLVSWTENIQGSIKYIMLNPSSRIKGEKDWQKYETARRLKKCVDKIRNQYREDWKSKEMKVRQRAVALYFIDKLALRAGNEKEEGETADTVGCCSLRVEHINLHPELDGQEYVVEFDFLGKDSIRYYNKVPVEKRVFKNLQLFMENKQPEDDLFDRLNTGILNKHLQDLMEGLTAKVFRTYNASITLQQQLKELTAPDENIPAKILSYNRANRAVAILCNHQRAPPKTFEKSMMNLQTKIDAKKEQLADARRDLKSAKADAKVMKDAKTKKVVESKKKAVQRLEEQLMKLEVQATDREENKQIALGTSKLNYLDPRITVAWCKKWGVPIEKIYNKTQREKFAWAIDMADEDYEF
The assay is described as follows: Inhibition of human recombinant topoisomerase 1-mediated 117 bp DNA cleavage by agarose gel electrophoresis. The note with it: in the assay text read “denaturing PAGE” for “agarose gel electrophoresis”. The gist of the method:
(§1)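 Human recombinant Top1 was purified from baculovirus. Compound was tested at 0.1, 1, 10 and 100 μM for 20 min at 25 °C. Reactions were stopped with SDS (0.5% final) and run on 20% denaturing PAGE with phosphoimager read-out. Activity was graded semiquantitatively.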

Assay [2] deals with Tyrosyl-DNA phosphodiesterase 1 (Homo sapiens, UniProt Q9NUW8). Briefly: Inhibition of recombinant TDP1(unknown origin) using 5'-[32P]-single stranded N14Y DNA oligonucleotide after 15 mins by […]. Summed up:
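A 5′-32P-labeled single-stranded oligonucleotide with 3′ phosphotyrosine (N14Y) was incubated with 5 pM recombinant TDP1 for 15 min at room temperature. Loss of the N14P product band on the gel marks inhibition.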

Assay [3] has as its system SN12C. Briefly: Growth inhibition of human SN12C cells after 48 hrs by SRB assay. The assay is classed as functional. Summed up:
(§2)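 NCI60 screen. Cells were exposed to 100, 10, 1, 0.1 and 0.01 μM for 48 h, then stained with sulforhodamine B and read by optical density. Percent growth relative to control was plotted against log concentration. […] Where a standard error is given, values are the mean of two determinations.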
A general note: The SRB assay estimates cell density from bound dye.

Assay [4] concerns HOP-62. Briefly: Growth inhibition of human HOP62 cells after 48 hrs by SRB assay. The class given is functional. The following applies: HOP-62, 48 h. Summed up:
as §2

Assay [5] can be described thus: Growth inhibition of human UACC62 cells after 48 hrs by SRB assay. The class given is functional. The note with it: UACC-62, 48 h. The gist of the method: as §2
Assay [6] has as its system DU-145. Briefly: Growth inhibition of human DU145 cells after 48 hrs by SRB assay. The assay is classed as functional. The following applies: DU-145, 48 h. Summed up:
as §2

The subject of assay [7] is HCT-116. The assay is described as follows: Growth inhibition of human HCT116 cells after 48 hrs by SRB assay. The class given is functional. The note with it: HCT-116, 48 h. The gist of the method: as §2
A short description of assay [8]: Growth inhibition of human OVCAR3 cells after 48 hrs by SRB assay. The following applies: OVCAR-3, 48 h. The assay is classed as functional. Summed up: as §2
Assay [9] can be described thus: Growth inhibition of human SF539 cells after 48 hrs by SRB assay. The assay is classed as functional. The following applies: SF-539, 48 h. Summed up: as §2
Assay [10] deals with T1, DNA topoisomerase 1 (Homo sapiens). Briefly: Inhibition of human recombinant topoisomerase 1-mediated 117 bp DNA cleavage at 0.1 to 100 uM by agarose gel electrophoresis. The note with it: in the assay text read “denaturing PAGE” for “agarose gel electrophoresis”. The gist of the method: as §1
In assay [11] the test system is MCF7. The assay is described as follows: Growth inhibition of human MCF7 cells after 48 hrs by SRB assay. The assay is classed as functional. The note with it: MCF7, 48 h. The gist of the method: as §2

Chain of Tyrosyl-DNA phosphodiesterase 1 (Q9NUW8 whole entry): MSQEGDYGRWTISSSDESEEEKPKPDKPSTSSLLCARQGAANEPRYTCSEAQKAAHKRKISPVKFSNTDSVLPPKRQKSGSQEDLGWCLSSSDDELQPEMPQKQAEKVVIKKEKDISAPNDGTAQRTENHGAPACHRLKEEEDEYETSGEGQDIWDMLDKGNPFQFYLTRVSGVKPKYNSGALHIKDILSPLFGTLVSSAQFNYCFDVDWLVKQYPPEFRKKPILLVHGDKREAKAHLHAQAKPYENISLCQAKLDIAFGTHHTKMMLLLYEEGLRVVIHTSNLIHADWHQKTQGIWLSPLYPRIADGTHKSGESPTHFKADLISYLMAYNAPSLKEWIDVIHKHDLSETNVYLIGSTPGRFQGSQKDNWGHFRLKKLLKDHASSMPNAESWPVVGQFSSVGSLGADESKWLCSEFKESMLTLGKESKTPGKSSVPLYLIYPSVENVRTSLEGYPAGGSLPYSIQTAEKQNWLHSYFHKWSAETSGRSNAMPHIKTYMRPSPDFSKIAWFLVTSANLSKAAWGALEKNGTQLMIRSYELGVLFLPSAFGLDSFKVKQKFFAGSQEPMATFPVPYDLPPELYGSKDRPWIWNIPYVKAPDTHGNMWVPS

Regarding `COc1cc2c(=O)n(CCCN3CCOCC3)c3c(c2cc1OCC(=O)NN)C(O)c1cc2c(cc1-3)OCO2` (configuration not stated), the inhibition result in [1] was “inactive”. The IC50 in assay [2] is greater than 111000 nM.
For `COc1cc2c3c(n(C)c(=O)c2cc1OC)-c1cc2c(cc1C3=O)OCO2`, the GI50 in assay [3] is 68000 nM; in [4], 1300 nM; in assay [5], 4200 nM; in assay [6], 37000 nM; in [7], 35000 nM; in assay [8], 73000 nM.
For `COc1cc2c(=O)n(CCCN3CCOCC3)c3c(c2cc1OCCCN)C(=O)c1cc2c(cc1-3)OCO2`, the GI50 in [3] was 300 nM; in assay [4], 300 nM; in assay [9], 200 nM; in assay [5] it was 300 nM; in [6], 300 nM; in [8], 400 nM. The inhibition result in assay [1] is “inactive”.
Turning to `COc1cc2c(=O)n(CCCN3CCOCC3)c3c(c2cc1OCCCN1CCCCC1)C(=O)c1cc2c(cc1-3)OCO2`, the inhibition entry in assay [10] was “Active”. Further, the GI50 in assay [3] came out at 400 nM; in assay [4], 300 nM; in [11], 40 nM; in assay [9] it was 30 nM; in assay [5] it was 9600 nM; in [6], 200 nM. In addition, the GI50 is 1100 nM in assay [7] and 5400 nM in assay [8]. For the same compound, the inhibition entry in [2] is “Dose-dependent effect”.
Regarding `CCNCCCOc1cc2c3c(n(CCCN4CCOCC4)c(=O)c2cc1OC)-c1cc2c(cc1C3=O)OCO2`, the inhibition result in [10] is “Active”. Also, in assay [2], the inhibition entry was “Dose-dependent effect”.
For `COc1cc2c(=O)n(CCCN3CCOCC3)c3c(c2cc1OCCCN1CCN(C)CC1)C(=O)c1cc2c(cc1-3)OCO2`, the inhibition entry in assay [10] is “Active”. For the same compound, in assay [2], the IC50 is greater than 111000 nM and the inhibition result is “Dose-dependent effect”.
Take `C=CCOc1cc2c3c(n(CCCN4CCOCC4)c(=O)c2cc1OC)-c1cc2c(cc1C3=O)OCO2`: the GI50 in assay [3] was less than 10 nM; in assay [4], less than 10 nM; in assay [11], less than 10 nM; in assay [9] it was 10 nM; in [5] it was less than 10 nM; in [6] it was less than 10 nM. The compound further displayed a GI50 in assay [8] of 300 nM. The inhibition entry in [1] is “inactive”. Moreover, in [2], the IC50 was greater than 111000 nM.
As for `COc1cc2c(=O)n(CCCN3CCOCC3)c3c(c2cc1OCCCN(C)C)C(=O)c1cc2c(cc1-3)OCO2`, the inhibition entry in [10] is “Active”. The inhibition result in assay [2] was “Dose-dependent effect”.
Consider `COc1cc2c(=O)n(CCCN3CCOCC3)c3c(c2cc1O)C(=O)c1cc2c(cc1-3)OCO2`, for which the 50% growth inhibitory concentration (GI50) in [3] turned out to be 200 nM; in [4] it was 300 nM; in assay [11], 100 nM; in [9], 300 nM; in assay [5], 300 nM; in assay [6] it was 300 nM. Further, the GI50 in [7] stood at 390 nM; in assay [8], 900 nM. Also, the inhibition result in assay [1] is “Active”.
As to `COc1cc2c(=O)n(CCCN3CCOCC3)c3c(c2cc1OCCCN1CCCC1)C(=O)c1cc2c(cc1-3)OCO2`, the inhibition entry in assay [10] is “Active”. Also, the GI50 in assay [11] amounted to 100 nM; in assay [9], 200 nM; in assay [5] it was 300 nM; in assay [6], 40 nM; in assay [8], 1200 nM.
As to `COc1cc2c(=O)n(CCCN3CCOCC3)c3c(c2cc1OCCCN1CCOCC1)C(=O)c1cc2c(cc1-3)OCO2`, the GI50 in assay [3] was 100 nM; in assay [4], 30 nM; in assay [11], 20 nM; in assay [9], 100 nM; in assay [5] it was 200 nM; in assay [6], 20 nM. Further, the GI50 in [7] is 100 nM; in [8], 700 nM. Further, in [1], the inhibition entry is “Active”. Further, in [2], the half-inhibitory concentration (IC50) was greater than 111000 nM.
Consider `COc1cc2c3c(n(CCCNCCO)c(=O)c2cc1OC)-c1cc2c(cc1C3=O)OCO2` [LMP-744], for which it took 40 nM to inhibit growth in assay [9] by half (GI50).
As for `COC(=O)COc1cc2c3c(n(CCCN4CCOCC4)c(=O)c2cc1OC)-c1cc2c(cc1C3=O)OCO2`, the concentration for 50% growth inhibition (GI50) in [3] came out at 800 nM; in [4] it was 100 nM; in [11], 400 nM; in assay [9], 100 nM; in assay [5], 1000 nM; in assay [6], 900 nM. The figures for the GI50 in assay [7] and in assay [8] were 1100 nM and 5800 nM, respectively. Besides, the inhibition entry in assay [1] is “Active”. Besides, the IC50 in [2] was greater than 111000 nM.

As a reminder, the IC50 is the concentration that inhibits the measured activity by half. By GI50 is commonly meant the concentration giving 50% growth inhibition.
